Measured values from different studies.
Medium: plasma

COc1ccc(-n2nc(C(N)=O)c3c2C(=O)N(c2ccc(N4CCCCC4=O)cc2)CC3)cc1
AUC(0-inf) (male human; oral, 25 mg, single dose): 3410 ng·h/mL

CCCOc1ccc([C@H]2CNC(=O)N2c2ccc3[nH]cnc3c2)cc1
AUC(0-inf) (human; oral, 200 mg, single dose, fasted, healthy volunteers): 2330 ng·h/mL

CN(C)CCCNC(=O)/C(=C/CCCCC(=O)NO)COc1cccc2ccccc12
AUC(0-inf) (human; intravenous, 187.5 mg/m², single dose): 30700 ng·h/mL

CC(C)(Sc1ccncc1-c1ccc(C#N)c2ccccc12)C(=O)O
AUC(0-inf) (male human; oral, 40 mg, single dose, fasted, healthy volunteers): 1270 ng·h/mL

FC(F)(F)c1ccc(CNc2ccc(Cc3c[nH]c4ncc(Cl)cc34)cn2)cn1
AUC(0-inf) (male human; oral, 400 mg, single dose, healthy volunteers): 61300 ng·h/mL

COc1ccc([C@@H]2CN(C(=O)[C@@H](O)CO)C[C@@]2(C)[C@@H](C)O)cc1OC1CN(c2ccc(C)cn2)C1
AUC(0-inf) (human; oral, 10 mg, single dose, healthy volunteers): 3160 ng·h/mL

CNC(=O)c1ccccc1Sc1ccc2c(/C=C/c3ccccn3)n[nH]c2c1
AUC(0-inf) (human; oral, 5 mg, single dose, fasted): 197 ng·h/mL

CS(=O)(=O)CCC#N
AUC(0-inf) (human; oral, 1000 mg, single dose, fasted): 930000 ng·h/mL

CC(C)[C@](O)(c1ccc2cc(OC(F)F)c(OC(F)F)cc2c1)c1c[nH]nn1
AUC(0-inf) (female human; oral, 600 mg, single dose): 54700 ng·h/mL

Nc1ccc(-c2nc([C@H]3CCc4cc(-c5cc(Cl)ccc5-n5cnnn5)cc(=O)n43)c(F)[nH]2)c(F)n1
AUC(0-inf) (human; oral, 80 mg, single dose, fasted): 17500 ng·h/mL

O=C(Nc1c(Cl)cncc1Cl)c1ccc(OC(F)F)c(OCC2CC2)c1
AUC(0-inf) (human; oral, 0.375 mg, single dose, fasted): 48.7 ng·h/mL

COC(=O)N[C@@H](C)CNc1nccc(-c2cn(C(C)C)nc2-c2cc(Cl)cc(NS(C)(=O)=O)c2F)n1
AUC(0-inf) (human; oral, 50 mg, single dose): 1880 ng·h/mL

CCCCC[C@H](O)CC[C@@H]1[C@H]2Cc3cccc(OCC(=O)O)c3C[C@H]2C[C@H]1O
AUC(0-inf) (human; inhaled, 36 µg, single dose, healthy volunteers): 0.7 ng·h/mL

CO[C@H]1CC[C@H](N2C(=O)CNc3ncc(-c4ccc(C(C)(C)O)nc4)nc32)CC1
AUC(0-inf) (human; oral, 30 mg, patients): 1230 ng·h/mL

CCc1nc2c(C)cc(N3CCN(CC(=O)N4CC(O)C4)CC3)cn2c1N(C)c1nc(-c2ccc(F)cc2)c(C#N)s1
AUC(0-inf) (human; oral, 1000 mg, fed, healthy volunteers): 71400 ng·h/mL

Cn1cc(-c2ccc(S(=O)(=O)[C@@H]3C[C@@H](C(=O)NC4(C#N)CC4)N(C(=O)C4(C(F)(F)F)CC4)C3)c(C(F)(F)F)c2)cn1
AUC(0-inf) (human; oral, 1 mg, single dose, fasted, healthy volunteers): 44.9 ng·h/mL

CC(C)n1cc(C#N)c2cc(-n3cc(C(=O)O)cn3)ccc21
AUC(0-inf) (human; oral, 200 mg, single dose, fed): 44300 ng·h/mL

O=C(/C=C/c1cccc(S(=O)(=O)Nc2ccccc2)c1)NO
AUC(0-inf) (human; intravenous, 1800 mg/m², patients): 55200 ng·h/mL

CCc1cnn2c(NCc3ccc[n+]([O-])c3)cc(N3CCCC[C@H]3CCO)nc12
AUC(0-inf) (human; intravenous, 9 mg/m², patients): 796 ng·h/mL

C[C@@]1(c2cc(NC(=O)c3ccc(C#N)cn3)ccc2F)C=CSC(N)=N1
AUC(0-inf) (human; oral, 3 mg, single dose): 259 ng·h/mL

C=C(F)C(=O)N1CCN(c2nc(OC[C@@H]3CCCN3C)nc3c2CCN(c2cccc4cccc(Cl)c24)C3)C[C@@H]1CC#N
AUC(0-inf) (human; oral, 600 mg, single dose, fasted): 37100 ng·h/mL

CC(C)(O)c1ccccc1-c1ccc2[nH]c(/C=C/c3ccc(C(F)(F)F)cc3)nc2c1
AUC(0-inf) (male human; oral, 15 mg, single dose, fasted): 5190 ng·h/mL

CO[C@H]1/C=C\C=C(/C)C(=O)NC2=CC(=O)C(NCCN(C)C)=C(C[C@@H](C)C[C@H](OC)[C@H](O)[C@@H](C)/C=C(\C)[C@@H]1OC(N)=O)C2=O
AUC(0-inf) (human; intravenous, 12 mg/m², patients, infusion): 1220 ng·h/mL
